# B1: BimS2A: full-length BimS containing the L62A/F69A mutations, retrovirally expressed (protein)
# chain: MAKQPSDVSSECDREGRQLQPAERPPQLRPGAPTSLQTEPQASMRQAEPADMRPEIWIAQEARRIGDEANAYYARRVFLNNYQAAEDHPRMVILRLLRYIVRLVWRMH
# modifications: left off: HA, end not stated, kept
# B2: Bad: BH3-only protein targeting Bcl-xL, Bcl-w and Bcl-2, retrovirally expressed (protein, UniProt Q61337 1-204, looked up)
# Bcl2-associated agonist of …: MGTPKQPSLAPAHALGLRKSDPGIRSLGSDAGGRRWRPAAQSMFQIPEFEPSEQEDASATDRGLGPSLTEDQPGPYLAPGLLGSNIHQQGRAATNSHHGGAGAMETRSRHSSYPAGTEEDEGMEEELSPFRGRSRSAPPNLWAAQRYGRELRRMSDEFEGSFKGLPRPKSAGTATQMRQSAGWTRIIQSWWDRNLGKGGSTPSQ
# B3: Noxa: BH3-only protein preferentially binding Mcl-1, retrovirally expressed (protein, UniProt Q9JM54 1-103, looked up)
# Phorbol-12-myristate-13-acetat …: MPGRKARRNAPVNPTRAELPPEFAAQLRKIGDKVYCTWSAPDITVVLAQMPGKSQKSRMRSPSPTRVPADLKDECAQLRRIGDKVNLRQKLLNLISKLFNLVT
# Key:
# [1] = system: cytochrome c release from MEF mitochondria; experiment: in vitro cytochrome c release assay; type: cell-based, mouse; details: 5 μM ABT-737, 30°C, 1 h
# MEFs [2] = experiment: short-term killing assay with ABT-737; type: cell-based, mouse
# In short: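 Constructs in pMIG (MSCV-IRES-GFP) were packaged in transiently transfected ecotropic Phoenix cells. Filtered supernatants were spin-inoculated onto FDC-P1 cells or SV40 large T-immortalized MEFs. ABT-737 was added immediately after spin inoculation. Viability was the fraction of GFP+ cells excluding 5 μg/ml PI, read by flow cytometry 30 h or at indicated times after transduction. MEF dose-response used stably infected lines given 0–10 μM ABT-737 for 24 h.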
# primary thymocytes = experiment: ionomycin-induced killing, cell viability; type: cell-based, mouse; details: 1 μg/ml ionomycin
# In short: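 Thymocytes came from bim+/+ or bim−/− mice. They were treated with 1 μg/ml ionomycin for 0–24 h. Viability was scored by flow cytometry as propidium iodide-excluding cells. Values are means ± SD of three experiments.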
# [3] = system: Mcl-1 in primary thymocytes; experiment: Mcl-1 levels by Western blotting after ionomycin; type: cell-based, mouse; details: with 50 μM qVD-OPH
# In short: (§1)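 Cells were cultured with 50 μM qVD-OPH to block caspase cleavage of Mcl-1. For 2, MCF-7 cells were given 1.5 μM thapsigargin for up to 48 h. For 1, primary bim+/+ mouse thymocytes were given 1 μg/ml ionomycin. Cells were lysed in 1% (vol/vol) Triton X-100 buffer. Western blots were probed with rat monoclonal anti-Mcl-1 (19C4-15) and anti-Bim, then reprobed for HSP70 as loading control.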
# MCF-7 cells = experiment: thapsigargin-induced apoptosis, cell viability; type: cell-based; details: 1.5 μM thapsigargin, 0–48 h
# In short: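 Wild-type MCF-7 cells and a subclone stably expressing Bim shRNA were treated with 1.5 μM thapsigargin for 0–48 h. Survival was measured by flow cytometry as propidium iodide exclusion. Values are means ± SD of three experiments.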
# Mcl-1 in MCF-7 cells = experiment: Mcl-1 levels by Western blotting after thapsigargin; type: cell-based; details: up to 48 h, with 50 μM qVD-OPH
# In short: as §1
# MEFs [4] = experiment: long-term tolerance assay; type: cell-based, mouse; details: wild-type MEFs; retroviral expression linked to GFP through IRES; ∼40 d
# In short: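 SV40-immortalized MEF lines stably expressing BH3-only constructs from pMIG (GFP via IRES) were grown without selection. They were harvested every 3 or 4 d over 38 d. At each time point, flow cytometry measured the proportion of GFP+ cells that excluded propidium iodide.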
molecule,measurement,setting,value
CN(C)CC[C@H](CSc1ccccc1)Nc1ccc(S(=O)(=O)NC(=O)c2ccc(N3CCN(Cc4ccccc4-c4ccc(Cl)cc4)CC3)cc2)cc1[N+](=O)[O-] [ABT-737],cytochrome c release,[1]; mitochondria from BimS2A-expressing cells,significant release
same,cytochrome c release,[1]; mitochondria from BimS4E-expressing cells,No cytochrome c release
same,time to maximal cell death,"MEFs [2]; 1 μM ABT-737, MEFs expressing BimS2A, Noxa or BimSNoxaBH3",4 to 6 h
same,killing of MEFs lacking Bim and Bid,MEFs [2]; ABT-737 with BimS2A expression,able to synergize and kill
same,killing of bax−/− and bak−/− MEFs,MEFs [2]; BimS2A/ABT-737 combination,able to kill
same,viability of MEFs expressing Mcl-1–selective BH3-only proteins,"MEFs [2]; MEFs expressing BimS2A, BimSNoxaBH3 or Noxa, 24 h, 0–10 μM ABT-737",efficiently kill cells
CC(C)[C@H](NC(=O)c1ccc2ccccc2n1)C(=O)N[C@@H](CC(=O)O)C(=O)COc1c(F)cccc1F [qVD-OPH],effect on killing induced by ionomycin,"primary thymocytes; 50 μM qVD-OPH, thymocytes",significantly reduced the killing
C[C@H](CCC(=O)O)C[C@H](C)C[C@H](C)C(=O)/C=C(\O)[C@H](C)C[C@H](C)C/C=C/[C@@H](C)[C@@H](O)[C@@H](C)[C@@H](O)C[C@@H]1CC[C@@](C)([C@H]2CC[C@@](C)([C@@H](C)O)O2)O1 [ionomycin],Mcl-1 levels after treatment,[3],did not significantly change
same,killing of Bim-deficient thymocytes,primary thymocytes; 0–24 h,attenuates
same,death of wild-type thymocytes,"primary thymocytes; 0–24 h, three experiments",significant death
C/C=C(/C)C(=O)O[C@H]1C(C)=C2[C@H]([C@@H]1OC(=O)CCCCCCC)[C@@](C)(OC(C)=O)C[C@H](OC(=O)CCC)[C@@]1(O)[C@H]2OC(=O)[C@@]1(C)O [thapsigargin],cell death of MCF-7 cells expressing Bim shRNA,MCF-7 cells,relatively insensitive
same,cell death of wild-type MCF-7 cells,MCF-7 cells; three experiments,Significant cell death
same,Mcl-1 levels over levels in untreated cells,Mcl-1 in MCF-7 cells,up to twofold
B1,viable cells that remained GFP+ve,MEFs [4],progressive loss
B2,viable cells that remained GFP+ve,MEFs [4],> 80%
B3,viable cells that remained GFP+ve,MEFs [4],progressive loss
